Experimental data published in ChEMBL document CHEMBL4825737, “Design, synthesis, and biological evaluation of novel 6-(pyridin-3-yl) quinazolin-4(3H)-one derivatives as potential anticancer agents via PI3K inhibition” (Bioorg Med Chem, 2021).

Tests used:
Assay type in all cases: functional, cell-based
[1] = system: HEL; experiment: Antiproliferative activity against human HEL cells assessed as reduction in cell viability measured after 72 hrs by flow cytometry analysis
Procedure, shortened: (§1)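 Cells in RPMI 1640 with 10% FBS and penicillin/streptomycin/amphotericin B, seeded at 2.5–3 × 10⁴ per well. Grown adherent in fresh medium for 24 h, then exposed to a range of compound concentrations for 72 h. Living cell numbers counted by flow cytometry; IC50 calculated. Mean ± SD from three experiments.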

[2] = system: L02; experiment: Antiproliferative activity against human HL7702 cells assessed as reduction in cell viability measured after 72 hrs by flow cytometry analysis; settings: L02, 72 h; procedure, shortened: as §1
[3] = Antiproliferative activity against human LM3 cells assessed as reduction in cell viability measured after 72 hrs by flow cytometry analysis; settings: GILM3, 72 h; procedure, shortened: as §1
[4] = system: SH-SY5Y; experiment: Antiproliferative activity against human SH-SY5Y assessed as reduction in cell viability measured after 72 hrs by flow cytometry analysis; procedure, shortened: as §1
[5] = system: HCC827; experiment: Antiproliferative activity against human HCC827 cells assessed as reduction in cell viability measured after 72 hrs by flow cytometry analysis; settings: HCC827, 72 h; procedure, shortened: as §1

| IC50 [4] [µM] | IC50 [5] [µM] | Structure (SMILES) | IC50 [1] [µM] | IC50 [2] [µM] | IC50 [3] [µM] |
| --- | --- | --- | --- | --- | --- |
| 3.72 | 1.2 | CCCCn1cnc2ccc(-c3ccc(NC(=O)CC)nc3)cc2c1=O | 2.83 | 10.9 | 2.49 |
| > 40 | > 40 | CCCCC(=O)Nc1ccc(-c2ccc3ncn(Cc4ccc5c(c4)OCO5)c(=O)c3c2)cn1 | > 40 | – | > 40 |
| > 40 | > 40 | CC(C)(C)C(=O)Nc1ccc(-c2ccc3ncn(Cc4ccc5c(c4)OCO5)c(=O)c3c2)cn1 | > 40 | – | > 40 |
| > 40 | > 40 | CCC(=O)Nc1ccc(-c2ccc3ncn(Cc4ccc(C)cc4)c(=O)c3c2)cn1 | > 40 | – | > 40 |
| > 40 | > 40 | CCC(=O)Nc1ccc(-c2ccc3ncn(CCN4CCOCC4)c(=O)c3c2)cn1 | > 40 | – | > 40 |
| > 40 | > 40 | CCC(=O)Nc1ccc(-c2ccc3ncn(Cc4ccc5c(c4)OCO5)c(=O)c3c2)cn1 | > 40 | – | > 40 |
| > 40 | > 40 | CCC(=O)Nc1ccc(-c2ccc3ncn(CC(=O)N4CCOCC4)c(=O)c3c2)cn1 | > 40 | – | > 40 |
| > 40 | > 40 | COCC(=O)Nc1ccc(-c2ccc3ncn(Cc4ccccc4)c(=O)c3c2)cn1 | > 40 | – | > 40 |
| > 40 | > 40 | CCCCC(=O)Nc1ccc(-c2ccc3ncn(Cc4ccccc4)c(=O)c3c2)cn1 | > 40 | – | > 40 |
